Assay [1] can be described thus: Her2 expression decrease, cell viability multiplex – SKBR3 breast tumor cells, AlphaScreen, ATP viability, primary screen (AID 461;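 active = Her2 level under about 52% in both replicate screens, with viability over 70% of control, limit read from the data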;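 for Her2 level: lower value means less Her2 protein in the cells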;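 for viability: percent of carrier control wells set as 100% viability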). The settings on record: SKBR3 Her2 protein level, 18-24 h, measured here: SKBR3 viability, ATP luminescence, at 10 µM. In general terms: In Alpha technology, singlet oxygen from a donor bead excites a nearby acceptor bead.
In assay [2] the target is Receptor tyrosine-protein kinase erbB-2 (Homo sapiens) (UniProt P04626). The assay is described as above. To be noted: 18-24 h, at 10 µM, stronger effect = lower value.
Receptor tyrosine-protein kinase erbB-2 (Homo sapiens), sequence (P04626 whole entry, looked up): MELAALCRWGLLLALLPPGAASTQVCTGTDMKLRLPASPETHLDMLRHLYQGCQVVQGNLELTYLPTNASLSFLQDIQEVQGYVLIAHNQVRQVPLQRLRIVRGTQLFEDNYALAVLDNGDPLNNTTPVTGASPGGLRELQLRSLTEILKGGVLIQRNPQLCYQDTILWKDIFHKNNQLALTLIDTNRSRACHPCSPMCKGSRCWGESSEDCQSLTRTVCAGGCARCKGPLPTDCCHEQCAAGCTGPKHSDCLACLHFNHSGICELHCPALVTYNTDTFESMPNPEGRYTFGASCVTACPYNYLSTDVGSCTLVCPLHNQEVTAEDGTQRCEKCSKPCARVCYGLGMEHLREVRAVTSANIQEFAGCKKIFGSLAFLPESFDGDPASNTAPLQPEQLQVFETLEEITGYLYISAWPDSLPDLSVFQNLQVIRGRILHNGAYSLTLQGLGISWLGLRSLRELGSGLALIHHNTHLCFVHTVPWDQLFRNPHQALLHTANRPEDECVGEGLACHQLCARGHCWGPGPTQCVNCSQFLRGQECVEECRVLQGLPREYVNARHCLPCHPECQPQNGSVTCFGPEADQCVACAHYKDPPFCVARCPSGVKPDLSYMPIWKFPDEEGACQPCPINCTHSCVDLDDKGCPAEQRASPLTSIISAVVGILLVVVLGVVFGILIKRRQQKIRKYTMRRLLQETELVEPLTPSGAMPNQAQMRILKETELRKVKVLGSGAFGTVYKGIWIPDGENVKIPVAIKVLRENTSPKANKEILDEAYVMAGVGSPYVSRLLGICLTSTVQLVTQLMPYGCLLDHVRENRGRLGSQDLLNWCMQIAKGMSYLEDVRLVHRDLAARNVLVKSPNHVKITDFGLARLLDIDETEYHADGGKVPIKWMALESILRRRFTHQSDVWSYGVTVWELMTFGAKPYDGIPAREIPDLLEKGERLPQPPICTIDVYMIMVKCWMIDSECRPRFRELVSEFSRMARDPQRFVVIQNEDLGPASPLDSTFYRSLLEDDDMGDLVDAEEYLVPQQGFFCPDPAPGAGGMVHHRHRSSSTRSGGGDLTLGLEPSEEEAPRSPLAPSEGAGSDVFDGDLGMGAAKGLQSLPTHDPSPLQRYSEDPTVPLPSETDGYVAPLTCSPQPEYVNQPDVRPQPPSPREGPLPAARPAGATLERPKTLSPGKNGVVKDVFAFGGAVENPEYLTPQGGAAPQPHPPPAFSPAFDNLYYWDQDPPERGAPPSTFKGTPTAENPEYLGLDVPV
Assay [3] is described as follows: reduced viability of SK-BR-3 breast cancer cells – cell-based, 24 h, human, pilot screen (AID 572;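 active = viability at or below 10% of carrier control in both of two separate runs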;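 note: compound exposure lasted between 18 and 24 h rather than exactly 24 h; 100% = carrier-treated control wells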). To be noted: SK-BR-3 viability, CellTiter-Glo luminescence, at 10 µM, stronger effect = lower value. On the technique in general: Cellular ATP, detected with luciferase, serves as a proxy for viable cell number.
A short description of assay [4]: HUVEC growth inhibition – cell-based, human, primary screen (AID 575).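 Note: 100% = median of untreated cell wells with 0.1% DMSO on each plate.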 The settings on record: HUVEC proliferation, CellTiter-Glo luminescence, 72 h; at 10 µM; stronger effect = lower value. The essentials: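 System: primary human umbilical vein endothelial cells; Quantity: 1250 endothelial cells in each well; Buffer or medium: supplemented EBM, 2% fetal bovine serum; Doses: one dose, 10 µM final, 0.1% DMSO; Incubation: 72 h compound incubation; Technique: ATP-based CellTiter-Glo luminescent read; Evaluation: percent of median DMSO-control luminescence; Controls: vehicle and MePR control wells.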

Assay [5] in a line: H69AR cell proliferation blockers – human, duplicate replicates, primary screen (AID 580;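 active = viability at or under a set limit in both replicates, limit being median viability minus 3 SD, cut at about 48% in these data, passing the limit was not always enough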;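 note: 100% = mean luminescence of untreated wells and 0% = no signal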). To be noted: H69AR lung tumor cells viability, ATP luminescence, 72 h; at 10 µM; stronger effect = lower value.
A short description of assay [6]: MRP1 drug-resistance reversers in H69AR cells – cell-based, doxorubicin co-treatment, pilot screen (AID 601;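 active = viability loss from added drug above about 55%, and viability with drug at most 40%, in both replicates, limit read from the data, passing the limit was not always enough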). The settings on record: CellTiter-Glo, 72 h, at 10 µM; for differential viability (reversal): stronger effect = higher value.
The nature of assay [7]: yeast transport mutant growth inhibition pilot in 384-well plates, post-Golgi transport modulator project (AID 636; in the data active = inhibition above about 31%). The settings on record: absorbance 615 nm, about 18 h, stronger effect = higher value.
Assay [8] in a line: growth suppression of yeast trafficking mutant, preliminary HTS, modulators of trafficking downstream of Golgi apparatus project, 1536-format plate, OD 615 nm (AID 637; in the data active = inhibition above about 30%). The settings on record: yeast transport mutant growth, absorbance 615 nm, 18 h; stronger effect = higher value.
The mark [9] stands for this setting: H69AR cells + 2 uM doxorubicin, measured here: viability with 2 uM doxorubicin, stronger effect = lower value.
The mark [10] stands for this setting: H69AR cells, compound alone cytotoxicity.

SMILES strings stand for the structures. Activity calls are given as the source filed them.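 Rule for the calls, unless noted: active = viability at or below 30% in both replicate assays; inconclusive = viability at or below 30% in just one of the two assays; inactive = the rest.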

What is called viability is a read-out of living cells in per cent, often relative to untreated cells. In general, inhibition refers to the relative decrease from the control value, in per cent. `COc1cc2c(cc1NC(=O)CN1CCN(S(=O)(=O)c3ccc(F)cc3)CC1)oc1ccccc12`: the viability in assay [1] is 93.5%; in assay [3] it was 93.5% (inactive); in assay [4], 66.4% (inactive); in assay [5] it was 95.7% (inactive); in assay [6] (setting [9]), 94.4%; in assay [6] (setting [10]), 95.7%. Moreover, the Her2 level in assay [2] was 105% (inactive). Also, the differential viability (reversal) in assay [6] (H69AR cells + 2 uM doxorubicin) is 1.29% (inactive). Also, the figures for the inhibition in assay [7] and in assay [8] were -2.37% (inactive) and 3.33% (inactive), respectively.

With `Cc1cc(NC(=O)COC(=O)C2COc3ccccc3O2)no1` (stereo not given), the viability in assay [1] was 110%; in assay [3], 110% (inactive); in assay [4], 104% (inactive); in assay [5] it was 96.7% (inactive); in assay [6] (setting [9]), 85.7%; in assay [6] (setting [10]), 96.7%. Also, the Her2 level in assay [2] is 95.5% (inactive). For the same molecule, in assay [6] (H69AR cells + 2 uM doxorubicin), the differential viability (reversal) was 11% (inactive). Also, the figures for the inhibition in assay [7] and in assay [8] were -4.61% (inactive) and -5% (inactive), respectively.

Regarding `CCCN(Cc1cc2cc(C)ccc2[nH]c1=O)C(=O)c1cccc(OC)c1`, the viability is 114% in assay [1]; 114% (inactive) in assay [3]; 70.6% (inactive) in assay [4]; 81.2% (inactive) in assay [5]; 82.1% in assay [6] (setting [9]); 81.2% in assay [6] (setting [10]). In assay [2], the Her2 level is 91% (inactive). The differential viability (reversal) in assay [6] (H69AR cells + 2 uM doxorubicin) was -0.89% (inactive). The inhibition in assay [7] was -7.07% (inactive); in assay [8] it was -0.65% (inactive).

Consider `CC(C)C(=O)Nc1nnc(CCc2nnc(NC(=O)C(C)C)s2)s1`, for which the viability in assay [1] is 99%; in assay [3] it was 99% (inactive); in assay [4], 106% (inactive); in assay [5], 93.6% (inactive); in assay [6] (setting [9]) it was 91.3%; in assay [6] (setting [10]) it was 93.6%. Besides, in assay [2], the Her2 level was 97% (inactive). Moreover, in assay [6] (H69AR cells + 2 uM doxorubicin), the differential viability (reversal) was 2.27% (inactive). In addition, the inhibition was -4.61% (inactive) in assay [7] and 0.16% (inactive) in assay [8].

Regarding `c1ccc(N=P(c2nc3ccccc3o2)(N2CCOCC2)N2CCOCC2)cc1`, the viability was 119% in assay [1]; 119% (inactive) in assay [3]; 104% (inactive) in assay [4]; 91.4% (inactive) in assay [5]; 89.4% in assay [6] (setting [9]); 91.4% in assay [6] (setting [10]). Also, the Her2 level in assay [2] was 89.5% (inactive). Further, in assay [6] (H69AR cells + 2 uM doxorubicin), the differential viability (reversal) is 1.96% (inactive). In addition, the values for the inhibition in assay [7] and in assay [8] were -4.27% (inactive) and 7.26% (inactive), respectively.

As for `O=C(c1cccn2c(=O)c3cc(Cl)ccc3nc12)N1CCOCC1`, the viability in assay [1] is 95.5%; in assay [3], 95.5% (inactive); in assay [4], 98% (inactive); in assay [5], 116% (inactive); in assay [6] (setting [9]), 96%; in assay [6] (setting [10]) it was 116%. Further, in assay [2], the Her2 level was 104% (inactive). Besides, in assay [6] (H69AR cells + 2 uM doxorubicin), the differential viability (reversal) is 20.2% (inactive). The inhibition in assay [7] is -3.2% (inactive); in assay [8], -5.32% (inactive).

Take `COCCOC(=O)c1c(C)nc(SCC(=O)Nc2ccc(OC)cc2)c(C#N)c1-c1ccco1`: the viability is 108% in assay [1]; 108% (inactive) in assay [3]; 73.9% (inactive) in assay [4]; 91% (inactive) in assay [5]; 76.3% in assay [6] (setting [9]); 91% in assay [6] (setting [10]). Besides, the Her2 level in assay [2] is 87.5% (inactive). Besides, the differential viability (reversal) in assay [6] (H69AR cells + 2 uM doxorubicin) was 14.7% (inactive). Moreover, the inhibition is -2.63% (inactive) in assay [7] and -5.97% (inactive) in assay [8].

`CCCCNC(=O)c1nc2ncc(Br)cn2n1`: the viability in assay [1] was 108%; in assay [3], 108% (inactive); in assay [4], 100% (inactive); in assay [5], 85.4% (inactive); in assay [6] (setting [9]), 91.4%; in assay [6] (setting [10]) it was 85.4%. For the same molecule, in assay [2], the Her2 level is 75% (inactive). The differential viability (reversal) in assay [6] (H69AR cells + 2 uM doxorubicin) is -5.97% (inactive). In addition, the inhibition was -3.51% (inactive) in assay [7] and -2.3% (inactive) in assay [8].

As for `CCN1CCN(c2nc3c(C)cccn3c(=O)c2/C=C(\C#N)S(=O)(=O)c2ccccc2)CC1`, the viability in assay [1] is 93%; in assay [3], 93% (inactive); in assay [4] it was 89.6% (inactive); in assay [5] it was 75.1% (inactive); in assay [6] (setting [9]), 82.8%; in assay [6] (setting [10]) it was 75.1%. The Her2 level in assay [2] is 76.5% (inactive). Further, the differential viability (reversal) in assay [6] (H69AR cells + 2 uM doxorubicin) was -7.74% (inactive). Further, the inhibition was -2.76% (inactive) in assay [7] and -0.18% (inactive) in assay [8].

As to `COc1ccccc1CNC(=O)C1CCCN(S(=O)(=O)c2cnc[nH]2)C1` (stereo not given), the viability in assay [1] is 94%; in assay [3] it was 94% (inactive); in assay [4] it was 105% (inactive); in assay [5], 109% (inactive); in assay [6] (setting [9]) it was 92.3%; in assay [6] (setting [10]), 109%. Further, in assay [2], the Her2 level is 102% (inactive). In assay [6] (H69AR cells + 2 uM doxorubicin), the differential viability (reversal) was 16.7% (inactive). The inhibition in assay [7] was 1.47% (inactive); in assay [8], -0.98% (inactive).

In the case of `c1ccc2c(c1)Cn1c-2nc2ccccc21`, the viability is 114% in assay [1]; 114% (inactive) in assay [3]; 120% (inactive) in assay [4]; 78.4% (inactive) in assay [5]; 79.9% in assay [6] (setting [9]); 78.4% in assay [6] (setting [10]). Besides, in assay [2], the Her2 level was 95% (inactive). Besides, in assay [6] (H69AR cells + 2 uM doxorubicin), the differential viability (reversal) was -1.54% (inactive). Also, the values for the inhibition in assay [7] and in assay [8] were -6.35% (inactive) and 1% (inactive), respectively.

Regarding `Cc1ccc2cc(CN(CC3CCCO3)S(=O)(=O)c3ccc4c(c3)OCCO4)c(=O)[nH]c2c1C` (stereo not given), the viability is 86.5% in assay [1]; 86.5% (inactive) in assay [3]; 84.1% (inactive) in assay [4]; 86.1% (inactive) in assay [5]; 82.9% in assay [6] (setting [9]); 86.1% in assay [6] (setting [10]). For the same molecule, the Her2 level in assay [2] was 80% (inactive). The differential viability (reversal) in assay [6] (H69AR cells + 2 uM doxorubicin) is 3.25% (inactive). In addition, the inhibition in assay [7] is -5.07% (inactive); in assay [8], -6.03% (inactive).

With `CCOC(=O)c1cc2sccc2n1CC(=O)Nc1ccc(OC)cc1OC`, the viability in assay [1] is 90%; in assay [3] it was 90% (inactive); in assay [4], 75.4% (inactive); in assay [5], 82% (inactive); in assay [6] (setting [9]), 89.6%; in assay [6] (setting [10]), 82%. Besides, in assay [2], the Her2 level was 86.5% (inactive). For the same molecule, in assay [6] (H69AR cells + 2 uM doxorubicin), the differential viability (reversal) is -7.66% (inactive). The inhibition in assay [7] was -1.97% (inactive); in assay [8], -3.82% (inactive).

As to `Cc1cc(OCC(=O)Nc2ccc3oc(-c4ccncc4)nc3c2)ccc1Cl`, the viability is 92.5% in assay [1]; 92.5% (inactive) in assay [3]; 68% (inactive) in assay [4]; 60.1% (inactive) in assay [5]; 58.7% in assay [6] (setting [9]); 60.1% in assay [6] (setting [10]). The Her2 level in assay [2] was 121% (inactive). Moreover, the differential viability (reversal) in assay [6] (H69AR cells + 2 uM doxorubicin) was 1.31% (inactive). The inhibition in assay [7] was 3.95% (inactive); in assay [8] it was 8.85% (inactive).

Take `O=C(O)C1CC(=O)N(c2ccc(Br)cc2)C1` (stereo not given): the viability in assay [1] is 81.5%; in assay [3], 81.5% (inactive); in assay [4], 94.6% (inactive); in assay [5], 93.8% (inactive); in assay [6] (setting [9]) it was 89.8%; in assay [6] (setting [10]), 93.8%. The Her2 level in assay [2] is 122% (inactive). Also, the differential viability (reversal) in assay [6] (H69AR cells + 2 uM doxorubicin) was 4.02% (inactive). In addition, the inhibition in assay [7] is -6.05% (inactive); in assay [8], -4.1% (inactive).

Source of the values: PubChem BioAssay.
